# Calb biofilm kill: mixture kills Candida albicans biofilm cells. 120,000 tested, 0.02% active. inhibition, % at 7.6 µM. C. albicans biofilm persisters + clotrimazole, fluorescence viability; primary screen in compound mixtures of four per well;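 further: compounds exposed to preformed 24 h biofilms for 48 h; 0% = untreated biofilm control and 100% = clotrimazole plus chlorhexidine kill blank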
#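 System: C. albicans CAF4-2 wild-type biofilms; Medium: RPMI/MOPS medium, pH 7.0; Reagent: Clotrimazole, 50 µg/mL; Times: biofilm formation 24 h, compound exposure 48 h, 37 °C; Detection: 2-h Alamar Blue fluorescence, 535/590 nm excitation/emission; Evaluation: percent inhibition of biofilm viability.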
# Pf gametocyte: P. falciparum stage V gametocyte viability inhibition. 150,000 tested, 0.065% active. inhibition, % at 10.9 µM. P. falciparum stage V gametocytes, ATP luminescence, 24 h;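 active means inhibition above the mean plus 3 SD of compounds within the control limits, set per campaign, cut at about 38% in these data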;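 further: 0% = DMSO wells and 100% = medium only without gametocytes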
# ROMK mod: human ROMK K+ channel modulation, primary screen; B-score at 10 µM; Tet-inducible ROMK, thallium flux fluorescence; actives lie on both sides; AID 1918; 130,000 tested, 2% active;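 active means signal ratio slope over the read window, or its plate-corrected B-score, at least 3 SD from the plate mean, either direction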;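 further: B-score of the F/F0 ratio slope over 7 to 12 s after thallium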
# Target sequence (P48048 whole entry, looked up): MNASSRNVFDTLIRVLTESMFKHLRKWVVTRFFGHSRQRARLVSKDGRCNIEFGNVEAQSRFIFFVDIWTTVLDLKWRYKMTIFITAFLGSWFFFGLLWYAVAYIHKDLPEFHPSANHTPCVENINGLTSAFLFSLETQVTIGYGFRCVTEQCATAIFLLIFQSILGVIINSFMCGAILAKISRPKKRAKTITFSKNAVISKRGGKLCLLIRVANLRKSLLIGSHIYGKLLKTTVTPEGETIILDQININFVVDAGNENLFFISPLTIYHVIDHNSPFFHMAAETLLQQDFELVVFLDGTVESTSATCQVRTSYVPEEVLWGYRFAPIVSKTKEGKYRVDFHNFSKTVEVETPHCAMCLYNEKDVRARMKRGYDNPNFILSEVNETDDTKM
# * = called active by the depositor; . = no result shown. This excerpt belongs to a sample that is enriched for hits.
SMILES,Calb biofilm kill,Pf gametocyte,ROMK mod
O=C(Sc1cccc2cccnc12)c1ccc(F)cc1,5.1,-33.4,8.73*
C[C@H](CO)N1C[C@H](C)[C@@H](CN(C)S(=O)(=O)c2cn(C)cn2)Oc2c(NS(=O)(=O)c3ccc(F)cc3)cccc2C1=O,.,6.0,.
Cc1c(Cl)cnc(NC(=O)COC(=O)CCc2nc3ccccc3s2)c1Cl,7.4,16.0,.
COc1ccc(C(=O)N2c3ccccc3C=CC2C#N)cc1 (centres undefined),17.8,.,.
CCN1C(=O)/C(=C/N(C(C)=O)c2ccccc2)N(c2ccccc2)C1=S,.,-44.3,-3.81*
O=C(COC(=O)c1cccc2ccccc12)NCC1CCCO1 (centres undefined),11.5,10.2,-0.214
CCOC(=O)c1c(C)n(C)c2ccc(O)c(CN3CCCCC3)c12,.,-41.0,-2.52
COc1ccc(OC)c(-c2c(C#N)c(N)nc3c2c(=O)nc2sccn23)c1,9.7,16.7,0.501
O=C(CCn1c2c(c3ccccc31)CCCC2)NNC(=O)c1ccc(Cl)c([N+](=O)[O-])c1,10.4,-3.5,-0.0162
Cc1cc(=S)c2cccc(C)c2[nH]1,12.9,2.2,0.0723
CCCCCc1ccc(C(=O)CCCC)c(=S)[nH]1,19.9,-20.2,3.84*
O=C(CN1C(=O)/C(=C\c2cccc(F)c2)Oc2ccccc21)N1CCN(c2ccccn2)CC1,20.6,51.2*,-0.901
CCCCOc1ccc(NC(=O)C2CC=CCC2C(=O)O)cc1 (centres undefined),.,-10.7,0.51
COCCCn1c2nc3ccccc3nc2c2c(=O)n(Cc3ccc(Cl)cc3)cnc21,.,-18.1,-1.19
CCOc1ccc(CCNC(=O)COC(=O)c2cc(OC)cc(OC)c2)cc1OCC,14.2,-11.4,-0.424
COc1ccc(/C(C#N)=C/c2ccccn2)cc1,17.3,.,0.703
COc1ccc(C(=O)CC(=O)c2ccc(F)cc2)cc1,.,-4.2,.
O=C(c1cc2nc(-c3ccccc3)cc(C(F)(F)F)n2n1)N1CCCC1,.,3.9,.
O=C(c1ccc(Br)o1)N1CCN(Cc2ccccc2Cl)CC1,.,-0.3,.
O=C(NNC(=S)Nc1ccc(Cl)c(Cl)c1)c1cccc([N+](=O)[O-])c1,22.5,-18.9,3.03*
CC(=O)N1CCN(c2nc(N)c(C#N)c(CC#N)c2C#N)CC1,12.0,15.0,.
COc1ccc(NC(=O)CN2C(=O)N(C)Cc3ccccc32)c(C)c1,5.9,.,-0.548
COc1ccc(-c2cn3ccccc3n2)cc1,9.0,23.3,.
S=c1[nH]cnc2sc(-c3ccccc3)cc12,18.3,6.7,7.73*
O=C(Cc1ccccc1Cl)Nc1cccnc1,1.7,-6.6,0.131
SMILES,Calb biofilm kill,Pf gametocyte,ROMK mod
CCOC(=O)c1c(CSc2nc(C)cc(C)c2C#N)n(C)c2cc(Br)c(OC(C)=O)cc12,18.3,5.0,.
CCN(CC)C(=O)CN(c1cc2c(cc1OC)oc1ccccc12)S(=O)(=O)c1ccccc1,.,-1.5,-4.59*
C[C@H]1CN=C(Nc2ccccc2)N1CCc1ccccc1,.,11.8,.
Nc1ccc2c(c1)C(=O)c1ccccc1-2,.,1.1,.
N#C/C(=C\c1ccc(-c2ccc(F)cc2)o1)C(=O)Nc1nc(-c2cccs2)cs1,-0.7,-5.4,.
Cc1noc(C)c1COC(=O)c1cc(=O)[nH]c2ccccc12,.,-4.4,0.287
CS(=O)(=O)c1nc(-c2cccs2)cc(C(F)(F)F)n1,.,.,-4.25*
CCOC(=O)N1CCN(C(=O)/C=C/c2ccc(OC)cc2)CC1,.,12.1,.
CCSc1nnc(N(CCC#N)CCC#N)s1,.,14.9,-4.97*
CC1CC(c2ccccc2)n2nc(NC(=O)c3ccco3)nc2N1 (centres undefined),.,.,-6.57*
O=C1c2ccccc2C(O)N1Cc1cccs1 (centres undefined),14.1,54.7*,.
CCCCC[C@H](O)/C=C/[C@@H]1[C@@H](CCCCCCC(=O)O)[C@@H](O)C[C@H]1O,9.3,.,.
Cc1ccc(NC(=S)/C(=C(\[O-])c2ccc(F)cc2)[n+]2ccccc2)cc1,1.3,38.9*,-1.03
Cc1c(O[C@@H]2O[C@H](CO)[C@@H](O)[C@H](O)[C@H]2O)c(CO)c(O[C@@H]2O[C@H](CO)[C@@H](O)[C@H](O)[C@H]2O)c2c1O[C@@H](c1ccccc1)C[C@@H]2O,.,10.3,.
O=c1c2cc(Cl)ccc2nc(-c2ccc([N+](=O)[O-])cc2)n1O,15.1,-13.4,3.51*
COc1ccc2cc(C(c3nnnn3Cc3ccccc3)N3CCCCCC3)c(=O)[nH]c2c1 (centres undefined),.,-13.8,.
COc1cc(CN2CCN(C(=O)c3cccc4ccccc34)CC2)cc(OC)c1O,.,-0.8,.
CCc1cc2c(=O)n(CCC(C)C)c(=S)[nH]c2s1,8.0,-9.2,9.73*
COc1ccc(NC(=O)N(C)C[C@H]2Oc3ccc(NS(=O)(=O)c4c(C)noc4C)cc3C(=O)N([C@H](C)CO)C[C@@H]2C)cc1,.,22.5,.
CS(=O)(=O)N1CCCC(C(=O)Nc2cccc(F)c2)C1 (centres undefined),.,-12.8,.
O=C(CN1CCc2ccccc2C1)Nc1cccc(S(=O)(=O)N2CCCC2)c1,12.5,-26.8,-0.512
COc1ccc(-c2nc3ccccc3c(C(=O)Nc3ccc(S(=O)(=O)Nc4cc(C)on4)cc3)c2C)cc1,.,.,4.15*
S=C1NC2(CCCC2)N=C1c1ccccc1,7.7,-3.3,-1.82
O=C(N/C(=C\c1ccc(-c2ccccc2)o1)C(=O)N1CCOCC1)c1ccccc1,31.1,-11.7,-2.99*
COc1ccc(OC)c(C(=O)c2coc3ccc(OC(C)=O)cc23)c1,12.1,.,0.862
SMILES,Calb biofilm kill,Pf gametocyte,ROMK mod
COC(=O)c1cc2c(C)c(C)c3ccccn3c-2c1C(=O)OC,.,.,-0.386
Cc1cccc(C(=O)N(Cc2nc3ccccc3c(=O)[nH]2)C2CCCCC2)c1,8.5,-25.3,0.288
O=C(c1ccc(CSc2nc3ccncc3[nH]2)cc1)N1CCN(c2cccc(Cl)c2)CC1,1.8,.,-3.52*
OCCNCC(O)Cn1c2ccccc2c2ccccc21 (centres undefined),2.3,-7.2,-2.92
CCOC(=O)N1CCN(C(=O)COc2ccc(Cl)cc2)CC1,.,2.9,-1.58
Fc1cnc(N2CCOCC2)nc1N1CCc2ccccc21,.,.,-2.8*
CCn1cc(C(=O)N2CCc3ccccc32)c(=O)c2cc(S(=O)(=O)N3CCOCC3)ccc21,.,8.5,.
N#C/C(=C\c1ccc(N2CCOCC2)o1)c1ccccc1,.,6.2,.
C=CCCc1ccc(C#N)c(SCc2c(C(=O)OCC)c3cc(OC(C)=O)c(Br)cc3n2C)n1,12.2,.,.
CC(C)C(c1nnnn1CC1CCCO1)N1CCN(Cc2ccc3c(c2)OCO3)CC1 (centres undefined),.,3.1,-1.43
CCOc1ccc(S(=O)(=O)N2CCCC2)cc1,.,40.1*,-0.027
CCc1cccc(C)c1NS(=O)(=O)Cc1ccccc1,.,6.7,.
COC(=O)Cc1c(O)ccn(Cc2ccc(F)cc2)c1=O,.,3.6,1.04*
COc1cc(NC(C)CCc2ccccc2)cc(OC)c1OC (centres undefined),.,6.7,.
CCOC(=O)C1CCCN(C(=O)c2sc3nc(C)nc(N(CC)CC)c3c2C)C1 (centres undefined),7.1,.,.
Fc1ccc(C2=CC(c3ccc(Br)o3)n3ncnc3N2)cc1 (centres undefined),9.4,.,-3.45*
COc1ccc(-c2cn3nc4c(nc3n2)CCCC4)cc1,.,11.7,-3.16*

# From PubChem BioAssay
